ChEMBL document CHEMBL4393666, “Synthesis and Anti-HCV Activities of 4'-Fluoro-2'-Substituted Uridine Triphosphates and Nucleotide Prodrugs: Discovery of 4'-Fluoro-2'- C-methyluridine 5'-Phosphoramidate Prodrug (AL-335) for the Treatment of Hepatitis C Infection” (J Med Chem, 2019)
The source made the active and inactive calls. No cut-off for these calls is given here.

Legend:
[1] = Inhibition of RNA polymerase 2 in human HeLa cell nuclear extract assessed as reduction in RNA transcription by PAGE analysis; assay type: cell-based
Method in brief: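 In vitro transcription by RNA polymerase II in HeLa cell nuclear extract; RNA products resolved on 6% TBE-urea polyacrylamide gels.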

[2] = target: DNA-directed RNA polymerase, mitochondrial (Homo sapiens, UniProt O00411); experiment: Inhibition of human mitochondrial DNA-dependent RNA polymerase activity at 100 uM using 33P-RNA/DNA primer/template by phosphor-imaging analysis
DNA-directed RNA polymerase, mitochondrial, sequence (O00411 whole entry): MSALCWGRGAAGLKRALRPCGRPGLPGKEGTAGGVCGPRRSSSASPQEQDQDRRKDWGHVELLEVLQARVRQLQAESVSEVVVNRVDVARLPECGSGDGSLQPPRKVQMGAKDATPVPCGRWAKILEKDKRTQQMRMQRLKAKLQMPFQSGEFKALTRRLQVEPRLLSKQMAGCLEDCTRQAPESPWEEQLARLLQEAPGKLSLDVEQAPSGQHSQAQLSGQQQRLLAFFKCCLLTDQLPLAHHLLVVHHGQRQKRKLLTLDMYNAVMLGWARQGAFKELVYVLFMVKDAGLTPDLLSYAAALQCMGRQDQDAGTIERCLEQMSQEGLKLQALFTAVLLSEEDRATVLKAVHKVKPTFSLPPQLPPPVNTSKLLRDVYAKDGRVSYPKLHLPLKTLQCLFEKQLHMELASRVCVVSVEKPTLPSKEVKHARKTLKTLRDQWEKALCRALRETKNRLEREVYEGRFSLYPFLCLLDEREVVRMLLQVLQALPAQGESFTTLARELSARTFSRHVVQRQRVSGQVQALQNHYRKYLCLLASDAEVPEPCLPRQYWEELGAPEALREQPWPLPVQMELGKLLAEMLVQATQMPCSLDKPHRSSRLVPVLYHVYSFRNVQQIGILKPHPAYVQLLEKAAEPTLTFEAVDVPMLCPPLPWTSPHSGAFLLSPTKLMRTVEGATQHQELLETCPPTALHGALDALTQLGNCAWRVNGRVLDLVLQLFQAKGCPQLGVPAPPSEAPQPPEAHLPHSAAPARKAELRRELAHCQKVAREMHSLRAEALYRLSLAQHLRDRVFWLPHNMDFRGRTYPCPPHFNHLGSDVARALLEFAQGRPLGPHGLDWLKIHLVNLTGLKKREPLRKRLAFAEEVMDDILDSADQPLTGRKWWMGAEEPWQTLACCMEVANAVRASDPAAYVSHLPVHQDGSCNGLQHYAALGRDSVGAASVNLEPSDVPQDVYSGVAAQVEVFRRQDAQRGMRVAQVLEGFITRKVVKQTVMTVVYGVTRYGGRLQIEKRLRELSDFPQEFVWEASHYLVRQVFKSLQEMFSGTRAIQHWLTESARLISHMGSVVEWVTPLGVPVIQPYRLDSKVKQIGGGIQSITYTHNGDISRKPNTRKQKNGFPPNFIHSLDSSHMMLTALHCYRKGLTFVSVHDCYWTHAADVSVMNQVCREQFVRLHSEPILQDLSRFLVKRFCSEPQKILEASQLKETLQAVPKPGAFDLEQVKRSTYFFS

DNA polymerase gamma = target: T1, DNA polymerase gamma (Homo sapiens, UniProt P54098); experiment: Inhibition of human DNA polymerase-gamma assessed as reduction in [3H]dTTP incorporation in to activated calf thymus DNA substrate at 100 uM by scintillation counting method relative to control; details: human DNA polymerase-gamma enzyme, probe [3H]dTTP
T1 sequence (P54098 whole entry): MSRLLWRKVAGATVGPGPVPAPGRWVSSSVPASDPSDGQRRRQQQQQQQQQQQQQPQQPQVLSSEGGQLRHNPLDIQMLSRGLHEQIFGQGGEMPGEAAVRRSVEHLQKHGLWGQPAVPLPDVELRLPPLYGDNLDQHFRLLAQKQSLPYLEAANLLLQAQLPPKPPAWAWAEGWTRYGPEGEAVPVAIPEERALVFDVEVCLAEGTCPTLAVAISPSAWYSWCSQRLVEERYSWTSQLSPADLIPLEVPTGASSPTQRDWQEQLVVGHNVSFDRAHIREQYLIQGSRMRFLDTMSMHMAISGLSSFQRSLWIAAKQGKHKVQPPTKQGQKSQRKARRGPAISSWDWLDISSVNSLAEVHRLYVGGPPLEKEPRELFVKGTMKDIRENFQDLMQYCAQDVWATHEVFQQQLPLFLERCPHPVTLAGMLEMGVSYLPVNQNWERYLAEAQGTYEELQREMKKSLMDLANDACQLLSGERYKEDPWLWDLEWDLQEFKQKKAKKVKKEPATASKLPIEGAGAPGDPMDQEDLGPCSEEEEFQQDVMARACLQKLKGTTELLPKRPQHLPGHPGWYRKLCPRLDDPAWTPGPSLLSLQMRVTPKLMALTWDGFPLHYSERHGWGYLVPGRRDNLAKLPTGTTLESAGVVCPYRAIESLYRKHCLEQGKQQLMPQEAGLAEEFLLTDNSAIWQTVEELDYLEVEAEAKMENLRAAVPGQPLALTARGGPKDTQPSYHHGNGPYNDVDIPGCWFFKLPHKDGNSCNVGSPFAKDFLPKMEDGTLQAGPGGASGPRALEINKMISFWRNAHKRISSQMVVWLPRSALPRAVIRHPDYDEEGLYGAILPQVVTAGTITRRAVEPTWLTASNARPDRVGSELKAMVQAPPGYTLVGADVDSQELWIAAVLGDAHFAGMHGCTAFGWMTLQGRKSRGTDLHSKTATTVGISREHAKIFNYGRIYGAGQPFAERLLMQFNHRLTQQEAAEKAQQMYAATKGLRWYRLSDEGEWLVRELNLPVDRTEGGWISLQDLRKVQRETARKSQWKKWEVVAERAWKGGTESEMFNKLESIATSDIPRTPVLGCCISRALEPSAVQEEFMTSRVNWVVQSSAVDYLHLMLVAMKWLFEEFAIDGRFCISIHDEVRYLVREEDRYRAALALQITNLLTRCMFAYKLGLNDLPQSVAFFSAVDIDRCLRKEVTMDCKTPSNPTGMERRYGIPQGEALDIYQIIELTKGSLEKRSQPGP

DNA polymerase beta = DNA polymerase beta (Homo sapiens, UniProt P06746); experiment: Inhibition of human DNA polymerase-beta assessed as reduction in [3H]dTTP incorporation in to activated calf thymus DNA substrate at 100 uM by scintillation counting method relative to control; details: human DNA polymerase-beta enzyme, probe [3H]dTTP
DNA polymerase alpha = target: T2, DNA polymerase alpha (Homo sapiens, UniProt P09884); experiment: Inhibition of human DNA polymerase-alpha assessed as reduction in [3H]dTTP incorporation in to activated calf thymus DNA substrate at 100 uM by scintillation counting method relative to control; details: human DNA polymerase-alpha enzyme, probe [3H]dTTP
T2 sequence (P09884 whole entry): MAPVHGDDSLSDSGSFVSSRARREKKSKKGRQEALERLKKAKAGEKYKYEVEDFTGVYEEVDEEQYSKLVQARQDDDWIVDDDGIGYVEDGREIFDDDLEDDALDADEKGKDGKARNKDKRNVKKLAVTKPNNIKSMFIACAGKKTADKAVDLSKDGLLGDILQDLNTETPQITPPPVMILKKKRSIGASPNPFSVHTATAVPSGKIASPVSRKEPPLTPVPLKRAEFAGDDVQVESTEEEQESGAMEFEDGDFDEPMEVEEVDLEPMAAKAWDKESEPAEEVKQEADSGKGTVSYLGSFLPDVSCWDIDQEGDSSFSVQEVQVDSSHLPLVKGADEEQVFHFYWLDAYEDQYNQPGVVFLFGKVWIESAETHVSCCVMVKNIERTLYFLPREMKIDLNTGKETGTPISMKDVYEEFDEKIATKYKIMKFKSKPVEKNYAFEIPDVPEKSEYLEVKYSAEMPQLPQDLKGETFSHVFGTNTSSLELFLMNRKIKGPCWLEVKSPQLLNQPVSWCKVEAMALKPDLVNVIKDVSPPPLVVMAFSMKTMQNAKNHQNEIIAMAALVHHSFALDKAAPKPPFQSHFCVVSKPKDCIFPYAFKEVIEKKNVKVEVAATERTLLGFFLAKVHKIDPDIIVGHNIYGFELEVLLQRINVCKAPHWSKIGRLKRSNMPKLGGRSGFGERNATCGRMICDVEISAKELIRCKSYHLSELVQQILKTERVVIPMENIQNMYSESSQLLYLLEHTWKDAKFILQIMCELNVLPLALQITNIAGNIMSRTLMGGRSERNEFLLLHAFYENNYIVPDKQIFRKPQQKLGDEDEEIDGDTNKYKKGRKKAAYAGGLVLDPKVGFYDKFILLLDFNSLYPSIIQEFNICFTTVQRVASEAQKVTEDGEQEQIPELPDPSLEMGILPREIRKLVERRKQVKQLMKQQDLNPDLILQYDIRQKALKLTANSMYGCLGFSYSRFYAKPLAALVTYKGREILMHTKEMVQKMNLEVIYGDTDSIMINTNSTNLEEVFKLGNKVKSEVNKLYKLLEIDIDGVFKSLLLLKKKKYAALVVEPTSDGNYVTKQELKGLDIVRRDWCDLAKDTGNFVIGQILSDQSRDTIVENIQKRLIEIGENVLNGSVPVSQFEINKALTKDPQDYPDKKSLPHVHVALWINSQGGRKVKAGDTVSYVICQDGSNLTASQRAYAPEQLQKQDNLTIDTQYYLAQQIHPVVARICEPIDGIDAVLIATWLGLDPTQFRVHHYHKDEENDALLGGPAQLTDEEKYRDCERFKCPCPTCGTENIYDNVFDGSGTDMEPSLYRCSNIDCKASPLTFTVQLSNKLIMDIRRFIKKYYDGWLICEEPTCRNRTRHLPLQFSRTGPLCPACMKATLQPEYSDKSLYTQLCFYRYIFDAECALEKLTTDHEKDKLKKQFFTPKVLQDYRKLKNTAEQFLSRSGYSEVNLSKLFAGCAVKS

[3] = target: RNA-directed RNA polymerase (Hepacivirus hominis, UniProt O39930); experiment: Inhibition of HCV NS5B RNA-dependent RNA polymerase activity assessed as reduction in radiolabeled-CTP incorporation into RNA using cIRES template measured after 2 hrs by microscintillation counting method
RNA-directed RNA polymerase, sequence (O39930 whole entry): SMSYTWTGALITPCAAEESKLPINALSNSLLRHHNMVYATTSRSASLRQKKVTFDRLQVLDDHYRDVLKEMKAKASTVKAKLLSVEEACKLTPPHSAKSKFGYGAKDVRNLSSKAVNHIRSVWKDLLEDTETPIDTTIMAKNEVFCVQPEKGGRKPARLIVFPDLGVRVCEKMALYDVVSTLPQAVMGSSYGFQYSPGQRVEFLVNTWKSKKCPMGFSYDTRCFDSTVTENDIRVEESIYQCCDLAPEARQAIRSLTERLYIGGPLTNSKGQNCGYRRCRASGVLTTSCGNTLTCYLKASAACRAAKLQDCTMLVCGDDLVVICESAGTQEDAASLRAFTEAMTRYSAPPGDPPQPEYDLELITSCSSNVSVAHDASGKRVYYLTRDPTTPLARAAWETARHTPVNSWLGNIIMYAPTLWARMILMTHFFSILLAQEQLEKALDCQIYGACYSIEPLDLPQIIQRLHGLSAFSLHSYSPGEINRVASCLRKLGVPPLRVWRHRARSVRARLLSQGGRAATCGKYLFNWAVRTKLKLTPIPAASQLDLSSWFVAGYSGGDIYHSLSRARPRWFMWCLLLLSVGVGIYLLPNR

[4] = Cytotoxicity against human HeLa cells treated for 8 days measured post-last dose by Celltiter-glo luminescent assay; assay type: cell-based
Method in brief: (§1)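 Cells at 1×10^5/well on collagen I, first kept 8 days in recommended medium without drug. Then compound exposure for 8 days, refed every other day. Viability by CellTiter-Glo luminescence; CC50 by curve fitting.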

[5] = Cytotoxicity against human MT4 cells treated for 8 days measured post-last dose by Celltiter-glo luminescent assay; assay type: cell-based; method in brief: as §1
[6] = Cytotoxicity against human A549 cells treated for 8 days measured post-last dose by Celltiter-glo luminescent assay; assay type: cell-based; method in brief: as §1
[7] = Cytotoxicity against human U937 cells treated for 8 days measured post-last dose by Celltiter-glo luminescent assay; assay type: cell-based, U-937; method in brief: as §1
[8] = Cytotoxicity against human HepG2 cells treated for 8 days measured post-last dose by Celltiter-glo luminescent assay; assay type: cell-based; method in brief: as §1
[9] = Cytotoxicity against human HuH7 cells treated for 8 days measured post-last dose by Celltiter-glo luminescent assay; assay type: cell-based, Huh-7; method in brief: as §1
[10] = target: RNA-directed RNA polymerase (Hepacivirus hominis) (UniProt O39930); experiment: Inhibition of HCV NS5B RNA-dependent RNA polymerase assessed as chain termination of RNA synthesis by measuring reduction in dUTP incorporation at 100 uM using 33P-labeled 5'-GG-3'/5'-AUGUAUAAUUAUUGUAGCC-3' as primer/template measured after 2 hrs by phosphor-screening analysis
RNA-directed RNA polymerase (Hepacivirus hominis), sequence (O39930 1-591): as the sequence (O39930 whole entry) above
Method in brief: (§2)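 Recombinant NS5B (2 μM) with 1 μM template and 0.5 μM 33P-labeled GG primer in 40 mM Tris-HCl pH 8, 3 mM DTT, 20 mM NaCl, 6 mM MgCl2. Started with combinations of CTP, ATP, UTP, test NTP and 3'-dUTP, each 100 μM; 2 h at 30°C. Samples denatured 95°C 5 min, resolved on 22.5% polyacrylamide urea sequencing gel, phosphor-screen imaged.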

[11] = target: RNA-directed RNA polymerase (Hepacivirus hominis) (UniProt O39930); experiment: Inhibition of HCV NS5B RNA-dependent RNA polymerase assessed as chain termination of RNA synthesis by measuring reduction in UTP incorporation at 100 uM using 33P-labeled 5'-GG-3'/5'-AUGUAUAAUUAUUGUAGCC-3' as primer/template measured after 2 hrs by phosphor-screening analysis; method in brief: as §2
[12] = Cytotoxicity against human HuH7 cells infected with HCV con1 subgenomic replicon assessed as reduction in cell viability measured after 3 days by CellTiter-blue cell viability assay; assay type: cell-based, Huh-7
Method in brief: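 Con1 replicon Huh-7 cells treated as for the replicon assay (DMEM, 2% FBS, 0.5% DMSO, no G418, 37°C) for 3 days. Viability by CellTiter-Blue; CC50 by curve fitting.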

[13] = Half life in human hepatocytes assessed as 2a-TP level at 50 uM treated for 24 hrs followed by compound washout by LC-MS/MS analysis; assay type: ADME, cell-based, Hepatocyte
Method in brief: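 Primary human hepatocytes loaded with prodrug at 50 μM for 24 h at 37°C. Medium then replaced with blank medium; samples at 0, 3, 6, 10, 24 and 48 h. NTP by LC-MS/MS; half-life from first-order decay; n=3.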

Hepatitis C virus = experiment: Antiviral activity against HCV con1 subgenomic replicon infected in human HuH7 cells assessed as reduction in viral RNA replication by qRT-PCR analysis; assay type: functional, organism-based, Hepacivirus hominis; details: isolate Con1, Huh-7
Method in brief: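 Con1 subgenomic replicon Huh-7 cells (neomycin selection, kept in DMEM/10% FBS with 0.25 mg/ml G418) treated with compounds in DMEM, 2% FBS, 0.5% DMSO, no G418, at 37°C. Total RNA extracted; HCV RNA copy number by multiplex Taqman QRT-PCR. EC50/EC90 by 4-parameter curve fit; EC50 is the mean of ≥2 independent runs.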

IC50 [1] | inhibition (INH) [2] | inhibition at 100 µM (DNA polymerase gamma) | inhibition at 100 µM (DNA polymerase beta) | inhibition at 100 µM (DNA polymerase alpha) | IC50 [3] | SMILES | other results
> 100 µM | Active | 14.6% | -0.008% | 22.4% | – | C[C@@]1(O)[C@H](O)[C@@H](COP(=O)(O)OP(=O)(O)OP(=O)(O)O)O[C@H]1n1ccc(=O)[nH]c1=O | –
– | – | 7.9% | 18.1% | 75.8% | 190 nM | O=c1ccn([C@@H]2O[C@](F)(COP(=O)(O)OP(=O)(O)OP(=O)(O)O)[C@@H](O)[C@]2(F)Cl)c(=O)[nH]1 | –
– | – | – | – | – | – | COc1nc(N)nc2c1ncn2[C@@H]1O[C@H](COP(=O)(N[C@@H](C)C(=O)OCC(C)(C)C)Oc2cccc3ccccc23)[C@@H](O)[C@@]1(C)O (stereo partly specified) [BMS-986094] | CC50 at 192 h [4]: 13.4 µM; CC50 at 192 h [5]: 960 nM; CC50 at 192 h [6]: 7.8 µM; CC50 at 192 h [7]: 170 nM; CC50 at 192 h [8]: 1500 nM; CC50 at 192 h [9]: 350 nM
> 100 µM | Not Active | 9.6% | 12.6% | 16.1% | 140 nM | C[C@]1(O)[C@H](n2ccc(=O)[nH]c2=O)O[C@](F)(COP(=O)(O)OP(=O)(O)OP(=O)(O)O)[C@H]1O [ADAFOSBUVIR 5'-TRIPHOSPHATE] | inhibition [10]: Active; inhibition [11]: Active
> 100 µM | Active | 9.5% | 22.6% | 34.5% | – | C[C@@]1(Cl)[C@H](O)[C@@H](COP(=O)(O)OP(=O)(O)OP(=O)(O)O)O[C@H]1n1ccc(=O)[nH]c1=O [4A-TP] | –
– | – | – | – | – | – | CC(C)OC(=O)[C@H](C)NP(=O)(OC[C@@]1(F)O[C@@H](n2ccc(=O)[nH]c2=O)[C@](C)(O)[C@@H]1O)Oc1ccccc1 (stereo partly specified) | CC50 at 72 h [12]: > 100 µM; t1/2 [13]: 30.1 h; EC50 (Hepatitis C virus): 110 nM
> 100 µM | – | 15.7% | 24.7% | 70.8% | 300 nM | O=c1ccn([C@@H]2O[C@H](COP(=O)(O)OP(=O)(O)OP(=O)(O)O)[C@@H](O)[C@]2(F)Cl)c(=O)[nH]1 | –
> 100 µM | – | 9.2% | 14% | 58.2% | – | C[C@@]1(F)[C@H](O)[C@@H](COP(=O)(O)OP(=O)(O)OP(=O)(O)O)O[C@H]1n1ccc(=O)[nH]c1=O [GS-461203] | –
> 100 µM | – | -10% | 15.2% | 40.9% | 860 nM | C[C@]1(F)[C@H](n2ccc(=O)[nH]c2=O)O[C@](F)(COP(=O)(O)OP(=O)(O)OP(=O)(O)O)[C@H]1O | –
> 100 µM | Not Active | 18.4% | 24.3% | 19.7% | 110 nM | C[C@]1(Cl)[C@H](n2ccc(=O)[nH]c2=O)O[C@](F)(COP(=O)(O)OP(=O)(O)OP(=O)(O)O)[C@H]1O | –
